Measured values from publication PMC10962275 (Pharmacological research, 2024).
In brackets after ≈: the same amount, converted by molar mass. Read-outs that look alike come from different tables or passages of the source.

Key:
NFκB [1] = test: NFκB-driven luciferase reporter assay, NF90-8 cells; type: cell-based; conditions: Homo sapiens, 24 h, read-out: NFκB Luciferase 24 hr EC50±SE (μM)
How it was run: (§1)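 Pa03C and NF90–8 cells carrying an NFκB-driven GFP-luciferase reporter, checked for induction by TNF-α. Seeded, then treated 24 h later with increasing test compound doses in 5% FBS medium for 24 h. Luciferase measured by One-Glo, with parallel alamarBlue viability. Mean ± SEM, n > 2 biological repeats.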

Ref-1 = Ref-1 (Homo sapiens, UniProt P27695); test: Redox EMSA; type: biochemical
Ref-1, sequence (P27695 whole entry): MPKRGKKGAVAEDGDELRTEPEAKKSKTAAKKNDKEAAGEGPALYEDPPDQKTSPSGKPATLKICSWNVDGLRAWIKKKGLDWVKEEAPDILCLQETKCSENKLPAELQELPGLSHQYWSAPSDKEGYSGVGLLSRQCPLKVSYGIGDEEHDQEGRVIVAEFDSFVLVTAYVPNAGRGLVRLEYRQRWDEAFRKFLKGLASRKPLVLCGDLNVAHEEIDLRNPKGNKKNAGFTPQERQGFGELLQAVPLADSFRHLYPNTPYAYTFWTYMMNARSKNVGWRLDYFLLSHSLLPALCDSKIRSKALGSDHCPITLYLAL

[2] = Chemical stability in enabling vehicle PKT; type: physicochemical
HIF1α [3] = test: HIF1α-driven luciferase reporter assay, NF90-8 cells, 1% hypoxia; type: cell-based; conditions: Homo sapiens, 24 h, read-out: HIF1α Luciferase 24 hr EC50±SE (μM)
How it was run: as §1, with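 “a HIF1α-driven” for “an NFκB-driven”, “hypoxia.” for “TNF-α.”, “h under 1% hypoxia.” for “h.”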

[4] = Phase 1 metabolic stability, mouse liver microsomes; type: in vitro ADME; conditions: pH 7.4
How it was run: (§2)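 Test compound (1 μM) dried under nitrogen, then mixed with human or mouse liver S9 or microsomes (20 mg/mL stock) in phosphate buffer pH 7.4 with 5 mM MgCl2. Reaction started with NADPH (4 mM stock), shaken at 400 rpm. Sampled at 0, 5, 10, 20, 40 and 60 min and quenched with ice-cold acetonitrile; analysed by HPLC.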

NFκB [5] = test: NFκB luciferase reporter assay; type: cell-based, human; conditions: for IC50: Homo sapiens, Pa03C, read-out: NFκB (IC50 mM)
How it was run: as §1

[6] = Phase 1 metabolic stability, human liver microsomes; type: in vitro ADME; conditions: pH 7.4
How it was run: as §2

[7] = CaCO2 bidirectional permeability; type: in vitro ADME; conditions: human, Caco-2
Ref-1 (39–318/C138A) [8] = target: T1, Ref-1 (39–318/C138A) (Homo sapiens, UniProt P27695, C138A); test: WaterLOGSY NMR; type: binding; conditions: 20 μM Ref-1, 200 μM compound
T1 sequence (P27695 39-318 C138A): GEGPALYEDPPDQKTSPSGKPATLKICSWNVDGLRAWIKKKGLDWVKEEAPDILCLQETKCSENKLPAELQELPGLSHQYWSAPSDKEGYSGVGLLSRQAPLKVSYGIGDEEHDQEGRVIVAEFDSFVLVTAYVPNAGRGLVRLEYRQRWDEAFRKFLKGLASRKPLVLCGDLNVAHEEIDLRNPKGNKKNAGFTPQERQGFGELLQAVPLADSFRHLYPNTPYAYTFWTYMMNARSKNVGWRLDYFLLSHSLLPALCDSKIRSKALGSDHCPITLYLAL
How it was run: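 WaterLOGSY spectra acquired with 1.5 s mixing time, 128 scans, 10 ppm sweep width, 1.58 s acquisition time and 5 s relaxation delay. Data multiplied by an exponential function with 1 Hz line broadening before Fourier transformation.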

NFκB [9] = test: NFκB-driven luciferase reporter assay, Pa03C cells; type: cell-based; conditions: Homo sapiens, 24 h, read-out: NFκB Luciferase 24 hr EC50 ± SE (μM)
How it was run: as §1

Pa03C cells [10] = test: 3D co-culture spheroid assay, tumor cells; type: cell-based; conditions: Homo sapiens; for EC50: read-out: 3D tumor(Pa03C) EC50 (mM); for IC50: read-out: cell killing effect in the 3D spheroid assay
In vivo PK in mouse = conditions: plasma; for clearance: iv; for AUC(0-inf) / Cmax / half-life: po, 25 mg/kg
Thermodynamic solubility = type: physicochemical; conditions: thermodynamic from solid; for solubility thermodynamic at 24 h: 37 °C; for solubility thermodynamic: phosphate buffer, pH 6.8, aqueous buffer
NFκB and HIF1α = test: Ref-1-regulated transcription factor driven luciferase activity; type: cell-based, human; conditions: Pa03C and NF90–8 cells, 24 h
HIF1α [11] = test: HIF1α-driven luciferase reporter assay, Pa03C cells, 1% hypoxia; type: cell-based; conditions: Homo sapiens, 24 h, read-out: HIF1α Luciferase 24 hr EC50 ± SE (μM)
How it was run: as §1, with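 “a HIF1α-driven” for “an NFκB-driven”, “hypoxia.” for “TNF-α.”, “h under 1% hypoxia.” for “h.”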

APE1 = APE1 (Homo sapiens, UniProt P27695); test: Kinetic fluorescence based APE1 endonuclease; type: biochemical
APE1, sequence (P27695 whole entry): as the sequence (P27695 whole entry) above
How it was run: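 Recombinant APE1 at 0.07–0.1 nM, tuned before each run for a linear signal, cleaves a double-stranded oligo with a 6-FAM-labelled strand carrying a tetrahydrofuran AP-site mimic and a DABCYL-quenched complement. Read 495/530 over a 5 min kinetic read at 37 °C. A known repair inhibitor serves as reference, also at 20 μM.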

[12] = Plasma stability, human plasma; type: in vitro ADME
How it was run: (§3)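 Human or mouse plasma pre-warmed to 37 °C and added to dried test compound (1 μM) held on a 37 °C heat block. Stopped with cold acetonitrile at 0, 5, 10, 20, 40 and 60 min. Processed samples reconstituted in acetonitrile and analysed by HPLC.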

[13] = Phase 1 metabolic stability, mouse liver S9; type: in vitro ADME; conditions: liver S9, pH 7.4
How it was run: as §2

[14] = Phase 1 metabolic stability, human liver S9; type: in vitro ADME; conditions: liver S9, pH 7.4
How it was run: as §2

CAF19 cells = test: 3D co-culture spheroid assay, CAFs; type: cell-based; conditions: Homo sapiens, Pa03C, read-out: 3D CAF19 EC50 (mM)
How it was run: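 Pa03C (TdTomato-labelled) and CAF19 (EGFP-labelled) plated together at 1:4 in ultra-low-attachment plates to form spheroids. Treated on days 4, 8 and 12 with rising test compound levels in medium containing 5% serum and 3% growth-factor-reduced Matrigel. Fluorescence intensity read by high-content imaging on days 4, 8, 12 and 14. Mean ± SE, n > 3.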

[15] = Plasma stability, mouse plasma; type: in vitro ADME
How it was run: as §3

Ref-1 (39–318/C138A) [16] = target: T1, Ref-1 (39–318/C138A); conditions: ref [25]; cited from earlier work
NF90–8 cells = test: Mitochondrial plate-based assay; type: cell-based, human; conditions: APX2051 at 10 μM, APX3330 at 50 μM
How it was run: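 Biolog S-1 Mitoplates activated with Assay Mix for at least 60 min at 37 °C. NF90–8 cells treated 24 h, then collected, counted, resuspended in kit buffer and plated at 5 × 10^4 cells/well. Read kinetically at 590 nm every 5 min for 4 h at 37 °C. Mean ± SEM, n = 2; 2-way ANOVA.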

[17] = Phase 2 metabolic stability, human liver S9; type: in vitro ADME
How it was run: (§4)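 Test compound (1 μM) dried under nitrogen, then incubated with human or mouse liver S9 in UGT reaction mix, shaken at 400 rpm. Stopped with ice-cold acetonitrile at 0, 5, 10, 20, 40 and 60 min. Temazepam internal standard added, then centrifuged; supernatant dried and reconstituted in acetonitrile for HPLC.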

progressing solid tumors = conditions: phase I clinical trial, ref [34]–[36]; cited from earlier work
[18] = preclinical models; cited from earlier work
[19] = Phase 2 metabolic stability, mouse liver S9; type: in vitro ADME
How it was run: as §4

Pa03C cells [20] = test: NADP/NADPH assay; type: cell-based, human; conditions: 6 h
NF90–8 and Pa03C cells = test: Cell viability; type: cell-based, human; conditions: alamar blue, 24 h
[21] = FaSSGF, fassgf or other biorelevant

Row | Compound | EC50 (NFκB [1]) [µM] | EC50 (HIF1α [3]) [µM] | CLint scaled at 1 µM [4] [mL/min/kg] | IC50 (NFκB [5]) [mM] | CLint scaled at 1 µM [6] [mL/min/kg] | Papp A→B [7] [×10⁻⁶ cm/s] | EC50 (Pa03C cells [10]) [mM] | clearance (In vivo PK in mouse) [mL/min] | AUC(0-inf) (In vivo PK in mouse) [ng·h/mL] | Cmax (In vivo PK in mouse) [ng/mL] | half-life (In vivo PK in mouse) [min] | solubility thermodynamic at 24 h (Thermodynamic solubility; [21]) [µg/mL] | solubility thermodynamic at 24 h (Thermodynamic solubility; FaSSIF) [µg/mL] | solubility thermodynamic at 24 h (Thermodynamic solubility; FeSSIF) [µg/mL] | DNA Repair (APE1) | half-life at 1 µM [12] [min] | CLint scaled at 1 µM [13] [mL/min/kg] | CLint scaled at 1 µM [14] [mL/min/kg] | EC50 (CAF19 cells) [mM] | half-life at 1 µM [15] [min] | further results
1 | CCC/C(=C\C1=C(OC)C(=O)c2ccccc2C1=O)C(=O)N(CC)CC [APX2009, (E)‐N,N‐diethyl‐2‐[(3‐methoxy‐1,4‐dioxo‐1,4‐dihydronaphthalen‐2-yl)methylidene]pentanamide] | 5.1 ± 0.3 | 14.3 ± 0.25 | 19.3 | 0.0051 | 4.3 | 33.7 | 0.0046 | 0.683 | 113 | 27 | 108 | 95 (≈ 267 µM) | 198 (≈ 557 µM) | 558 (≈ 1570 µM) | Neg. | 163 | 7.9 | 2.9 | 0.0078 | 34 | IC50 (Ref-1): < 1000 nM; chemical stability in PKT vehicle, stressed ([2]; 60 °C for 4 h): formation of significant amount of the hydroquinone (HQ) of APX2053; chemical stability in PKT vehicle ([2]; room temperature after four days): acceptable stability; efflux ratio [7]: 0.75; peaks in waterLOGSY difference spectra (Ref-1 (39–318/C138A) [8]): consistent with interactions with Ref-1; EC50 (NFκB [9]): 18.8 ± 1.35 µM; IC50 (Pa03C cells [10]): 4.3 µM; solubility thermodynamic (Thermodynamic solubility): 94 µg/mL (≈ 264 µM); reduction in both NFκB and HIF1α activity: fold lower doses compared to APX3330 (NFκB and HIF1α): 2 – 11 fold; EC50 (HIF1α [11]): 14.5 ± 1.06 µM
2 | CC(=O)Nc1sc2c(c1-c1nc3ccccc3s1)CCN(C(C)C)C2 [ARi3, reference compound] |  |  |  |  |  |  |  |  |  |  |  |  |  |  |  |  |  |  |  |  | decrease of Ref-1 endonuclease activity (APE1; 20 μM, positive control): 63%
3 | CCCCCCCCC/C(=C\C1=C(C)C(=O)C(OC)=C(OC)C1=O)C(=O)O [APX3330, reference compound] | 33.7 ± 2.81 | 55.1 ± 0.44 | 67.4 | 0.0393 | 31.8 | 5.2 | > 0.02 | 0.00833 | 77900 | 8820 | 228 | 1 (≈ 2.64 µM) | 671 (≈ 1770 µM) | 448 (≈ 1180 µM) | Neg. | 509 | 14.2 | 4.4 | > 0.02 | 94 | peaks in waterLOGSY difference spectra (Ref-1 (39–318/C138A) [16]): consistent with interactions with Ref-1; inhibition of mitochondrial function (NF90–8 cells): minimal effects; CLint scaled at 1 µM [17]: 5.6 mL/min/kg; response rate (progressing solid tumors): 32%; potency in cell-based proliferation assays [18]: 50 to 75 µM; EC50 (NFκB [9]): 54.5 ± 1.97 µM; CLint scaled at 1 µM [19]: 21.6 mL/min/kg; solubility thermodynamic (Thermodynamic solubility): 496 µg/mL (≈ 1310 µM); EC50 (HIF1α [11]): 60.2 ± 4.13 µM
4 | CCC/C(=C\C1=C(O)C(=O)c2ccccc2C1=O)C(=O)N(CC)CC [APX2053, (E)-N,N-diethyl-2-((3-hydroxy-1,4-dioxo-1,4-dihydronaphthalen-2-yl)methylene)pentanamide] |  |  | 19 |  | 2.3 | 39.7 | 0.0161 | 0.0217 | 25400 | 5700 | 126 | 760 (≈ 2230 µM) | 1010 (≈ 2960 µM) | 1200 (≈ 3510 µM) | Slight. Inhib. | 25 | 34.6 | 1.9 | 0.0143 | 132 | NFκB activity (NFκB [5]; NF90–8 and Pa03C, any of the doses tested): do not decrease; blocking Ref-1 activated TF activity (for NFκB) (NFκB [5]; tested up to 40 μM): ineffective; efflux ratio [7]: 1; peaks in waterLOGSY difference spectra (Ref-1 (39–318/C138A) [8]): consistent with interactions with Ref-1; IC50 (Pa03C cells [10]): 16 µM; NADPH levels (ratio of NADPH/NADPt) (Pa03C cells [20]): does not show reduced NADPH levels; cell viability of reporter cells (NF90–8 and Pa03C cells): do not decrease the NFκB activity or affect cell viability
